Measurements published in ChEMBL document CHEMBL1944596, “7,8-dichloro-1-oxo-β-carbolines as a versatile scaffold for the development of potent and selective kinase inhibitors with unusual binding modes” (J Med Chem, 2012).
The source made the active and inactive calls. No cut-off for these calls is given here.

Experiments:
[1] = target: Platelet-derived growth factor receptor alpha (Homo sapiens) (UniProt P16234); assay: Inhibition of PDGFRalpha using ATP as substrate
[2] = system: K562; assay: Growth inhibition of human K562 cells after 48 hrs by WST-1 assay; format: functional, cell-based; settings: K562, 48 h
In short: (§1)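 Compound (0–10 μM) added to the culture medium and incubated 48 h. Proliferation and viability read by WST-1 reagent. Survival expressed as percentage of control cultures and IC50 derived by curve fitting.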

[3] = Growth inhibition of human SEM cells after 48 hrs by WST-1 assay; format: functional, cell-based; in short: as §1
[4] = target: Serine/threonine-protein kinase pim-2 (Homo sapiens, UniProt Q9P1W9); assay: Inhibition of PIM2 using ATP as substrate
[5] = target: MAP kinase-activated protein kinase 5 (Homo sapiens, UniProt Q8IW41); assay: Inhibition of MK5 using ATP as substrate
[6] = system: MV4-11; assay: Inhibition of PIM-mediated 4E-BP1 phosphorylation in human MV4-11 cells after 180 mins by Western blot analysis; format: cell-based
In short: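 MV4;11 cells at 5 × 10^5/mL in RPMI 1640 with 10% FCS, 37 °C, 5% CO2, treated at 0–10 μM for varied times. Lysed on ice in Triton X-100 buffer with NaF, Na3VO4 and protease inhibitors. 50 μg protein run on 15% SDS–PAGE and blotted for phospho-4E-BP1 with HRP chemiluminescence. Reprobed for total 4E-BP1 and β-actin as loading controls.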

[7] = target: Phosphatidylinositol 4,5-bisphosphate 3-kinase catalytic subunit delta isoform (Homo sapiens, UniProt O00329); assay: Inhibition of PI3Kdelta using ATP as substrate
[8] = target: Serine/threonine-protein kinase mTOR (Homo sapiens, UniProt P42345); assay: Inhibition of mTOR using ATP as substrate
[9] = Inhibition of S6K using ATP as substrate
[10] = target: Phosphatidylinositol 4,5-bisphosphate 3-kinase catalytic subunit beta isoform (Homo sapiens, UniProt P42338); assay: Inhibition of PI3Kbeta using ATP as substrate
[11] = target: Phosphatidylinositol 3-kinase catalytic subunit type 3 (Homo sapiens, UniProt Q8NEB9); assay: Inhibition of VPS34 using ATP as substrate
Chain of Phosphatidylinositol 3-kinase catalytic subunit type 3 (Q8NEB9 whole entry): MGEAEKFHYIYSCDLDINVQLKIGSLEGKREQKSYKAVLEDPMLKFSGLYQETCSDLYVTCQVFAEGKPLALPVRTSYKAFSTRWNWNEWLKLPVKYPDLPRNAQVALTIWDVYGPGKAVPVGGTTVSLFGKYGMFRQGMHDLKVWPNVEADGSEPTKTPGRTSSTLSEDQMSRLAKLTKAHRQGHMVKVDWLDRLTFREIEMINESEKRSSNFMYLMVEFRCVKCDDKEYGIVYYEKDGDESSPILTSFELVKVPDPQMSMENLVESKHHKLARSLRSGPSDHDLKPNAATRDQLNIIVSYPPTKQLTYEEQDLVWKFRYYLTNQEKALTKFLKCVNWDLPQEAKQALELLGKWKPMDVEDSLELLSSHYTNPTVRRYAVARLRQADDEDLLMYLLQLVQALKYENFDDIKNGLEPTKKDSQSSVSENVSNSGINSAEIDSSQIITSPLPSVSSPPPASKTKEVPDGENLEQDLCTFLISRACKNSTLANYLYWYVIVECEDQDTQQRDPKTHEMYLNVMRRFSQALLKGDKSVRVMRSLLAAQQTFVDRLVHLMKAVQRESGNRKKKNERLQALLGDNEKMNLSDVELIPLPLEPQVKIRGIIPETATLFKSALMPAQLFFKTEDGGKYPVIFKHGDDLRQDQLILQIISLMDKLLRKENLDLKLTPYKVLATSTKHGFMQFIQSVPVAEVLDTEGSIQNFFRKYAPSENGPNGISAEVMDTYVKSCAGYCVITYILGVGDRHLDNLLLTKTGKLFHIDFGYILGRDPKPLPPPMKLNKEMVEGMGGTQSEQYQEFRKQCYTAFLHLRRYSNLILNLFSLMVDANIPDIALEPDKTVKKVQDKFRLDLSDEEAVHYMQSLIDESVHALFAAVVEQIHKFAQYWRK

Chain of Phosphatidylinositol 4,5-bisphosphate 3-kinase catalytic subunit delta isoform (O00329 whole entry, canonical isoform): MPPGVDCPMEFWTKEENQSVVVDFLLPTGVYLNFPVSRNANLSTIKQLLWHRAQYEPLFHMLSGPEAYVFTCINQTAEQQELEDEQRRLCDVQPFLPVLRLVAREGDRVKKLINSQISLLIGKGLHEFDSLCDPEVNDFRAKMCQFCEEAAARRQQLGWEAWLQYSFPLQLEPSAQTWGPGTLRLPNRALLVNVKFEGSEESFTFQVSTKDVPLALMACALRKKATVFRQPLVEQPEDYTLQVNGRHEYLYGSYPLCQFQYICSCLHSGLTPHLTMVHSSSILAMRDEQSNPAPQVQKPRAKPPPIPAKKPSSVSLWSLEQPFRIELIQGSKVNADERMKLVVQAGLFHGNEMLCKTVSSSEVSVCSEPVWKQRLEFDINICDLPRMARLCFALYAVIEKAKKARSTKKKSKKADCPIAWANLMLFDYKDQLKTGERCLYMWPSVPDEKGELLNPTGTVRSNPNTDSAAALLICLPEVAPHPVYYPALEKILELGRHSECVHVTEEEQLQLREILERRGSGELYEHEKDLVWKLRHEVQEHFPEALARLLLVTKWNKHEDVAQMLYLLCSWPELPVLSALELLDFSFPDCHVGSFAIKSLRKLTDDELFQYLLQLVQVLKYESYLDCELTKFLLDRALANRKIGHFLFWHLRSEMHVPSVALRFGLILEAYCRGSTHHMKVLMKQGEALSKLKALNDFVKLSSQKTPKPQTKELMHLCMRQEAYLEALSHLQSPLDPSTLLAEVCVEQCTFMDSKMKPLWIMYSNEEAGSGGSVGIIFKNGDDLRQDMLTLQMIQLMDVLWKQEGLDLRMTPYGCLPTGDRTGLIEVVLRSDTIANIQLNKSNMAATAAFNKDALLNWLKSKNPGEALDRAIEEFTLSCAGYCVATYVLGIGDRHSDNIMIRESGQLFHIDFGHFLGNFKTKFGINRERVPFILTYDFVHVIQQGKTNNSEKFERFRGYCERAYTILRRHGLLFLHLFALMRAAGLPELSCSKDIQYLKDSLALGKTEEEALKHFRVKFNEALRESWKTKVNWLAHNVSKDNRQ
Chain of Serine/threonine-protein kinase pim-2 (Q9P1W9 whole entry): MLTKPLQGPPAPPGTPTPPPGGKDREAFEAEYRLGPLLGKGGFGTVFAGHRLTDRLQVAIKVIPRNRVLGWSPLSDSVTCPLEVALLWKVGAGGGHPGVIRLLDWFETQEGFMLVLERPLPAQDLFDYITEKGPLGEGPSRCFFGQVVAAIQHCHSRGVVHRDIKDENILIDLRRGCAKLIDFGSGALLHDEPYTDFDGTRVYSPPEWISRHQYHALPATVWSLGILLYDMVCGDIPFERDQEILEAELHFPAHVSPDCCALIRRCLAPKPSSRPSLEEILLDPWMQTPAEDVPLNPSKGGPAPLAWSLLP
Chain of Platelet-derived growth factor receptor alpha (Homo sapiens) (P16234 whole entry): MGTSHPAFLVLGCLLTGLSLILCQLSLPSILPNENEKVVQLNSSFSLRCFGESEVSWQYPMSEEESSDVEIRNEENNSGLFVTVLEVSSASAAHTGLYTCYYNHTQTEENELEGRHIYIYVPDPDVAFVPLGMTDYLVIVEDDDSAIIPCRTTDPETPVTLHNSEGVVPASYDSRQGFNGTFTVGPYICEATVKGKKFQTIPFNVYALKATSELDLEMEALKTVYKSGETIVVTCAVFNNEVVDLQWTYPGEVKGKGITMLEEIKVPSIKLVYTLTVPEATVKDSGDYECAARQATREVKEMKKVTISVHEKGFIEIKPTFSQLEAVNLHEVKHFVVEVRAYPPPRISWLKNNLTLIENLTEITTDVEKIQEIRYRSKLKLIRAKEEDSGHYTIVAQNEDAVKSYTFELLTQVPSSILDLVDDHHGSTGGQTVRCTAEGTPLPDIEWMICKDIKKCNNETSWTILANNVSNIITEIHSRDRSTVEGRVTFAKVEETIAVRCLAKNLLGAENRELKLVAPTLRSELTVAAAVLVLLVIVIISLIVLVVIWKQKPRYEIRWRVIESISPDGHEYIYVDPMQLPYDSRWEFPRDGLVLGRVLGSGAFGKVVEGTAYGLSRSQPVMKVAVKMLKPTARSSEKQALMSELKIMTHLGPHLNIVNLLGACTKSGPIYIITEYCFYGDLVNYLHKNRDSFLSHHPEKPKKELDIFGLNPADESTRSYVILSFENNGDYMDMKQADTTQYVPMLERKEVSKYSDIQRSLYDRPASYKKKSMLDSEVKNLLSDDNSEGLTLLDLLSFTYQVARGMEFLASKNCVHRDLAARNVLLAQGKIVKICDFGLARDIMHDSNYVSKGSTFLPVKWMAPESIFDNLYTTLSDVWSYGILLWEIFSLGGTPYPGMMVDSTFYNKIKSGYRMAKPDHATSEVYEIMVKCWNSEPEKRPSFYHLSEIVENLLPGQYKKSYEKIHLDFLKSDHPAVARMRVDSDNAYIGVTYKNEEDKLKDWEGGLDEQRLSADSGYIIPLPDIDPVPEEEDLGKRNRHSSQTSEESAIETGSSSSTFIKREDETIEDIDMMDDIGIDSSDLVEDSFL
Chain of Phosphatidylinositol 4,5-bisphosphate 3-kinase catalytic subunit beta isoform (P42338 whole entry, canonical isoform): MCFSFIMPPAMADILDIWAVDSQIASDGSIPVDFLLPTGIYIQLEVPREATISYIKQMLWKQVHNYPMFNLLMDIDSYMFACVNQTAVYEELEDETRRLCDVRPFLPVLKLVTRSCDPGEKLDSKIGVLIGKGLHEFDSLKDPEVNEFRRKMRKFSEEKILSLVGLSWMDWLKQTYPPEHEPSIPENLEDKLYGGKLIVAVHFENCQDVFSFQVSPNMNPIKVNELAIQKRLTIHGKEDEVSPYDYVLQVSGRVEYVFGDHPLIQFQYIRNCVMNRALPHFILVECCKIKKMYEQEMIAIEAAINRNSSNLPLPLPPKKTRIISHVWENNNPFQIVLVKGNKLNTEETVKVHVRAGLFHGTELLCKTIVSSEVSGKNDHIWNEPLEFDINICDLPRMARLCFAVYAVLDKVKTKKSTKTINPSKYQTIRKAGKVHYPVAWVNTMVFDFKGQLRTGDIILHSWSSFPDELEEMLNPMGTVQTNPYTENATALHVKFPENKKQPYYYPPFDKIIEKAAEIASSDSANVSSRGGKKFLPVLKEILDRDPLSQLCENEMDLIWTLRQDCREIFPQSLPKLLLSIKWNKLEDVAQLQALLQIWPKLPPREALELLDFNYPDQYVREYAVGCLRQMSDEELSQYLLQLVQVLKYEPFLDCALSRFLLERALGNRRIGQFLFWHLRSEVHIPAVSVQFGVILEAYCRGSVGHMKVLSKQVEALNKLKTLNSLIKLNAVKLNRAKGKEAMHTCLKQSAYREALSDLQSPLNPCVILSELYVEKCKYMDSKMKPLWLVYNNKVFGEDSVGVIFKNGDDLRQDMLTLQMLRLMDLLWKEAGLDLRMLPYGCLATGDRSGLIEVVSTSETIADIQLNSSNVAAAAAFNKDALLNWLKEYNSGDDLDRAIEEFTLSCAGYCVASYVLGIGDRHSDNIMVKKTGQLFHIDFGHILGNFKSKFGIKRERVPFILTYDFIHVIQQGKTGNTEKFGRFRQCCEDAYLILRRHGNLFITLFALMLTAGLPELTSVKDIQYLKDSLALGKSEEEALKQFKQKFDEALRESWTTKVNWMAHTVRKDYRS
Chain of MAP kinase-activated protein kinase 5 (Q8IW41 whole entry): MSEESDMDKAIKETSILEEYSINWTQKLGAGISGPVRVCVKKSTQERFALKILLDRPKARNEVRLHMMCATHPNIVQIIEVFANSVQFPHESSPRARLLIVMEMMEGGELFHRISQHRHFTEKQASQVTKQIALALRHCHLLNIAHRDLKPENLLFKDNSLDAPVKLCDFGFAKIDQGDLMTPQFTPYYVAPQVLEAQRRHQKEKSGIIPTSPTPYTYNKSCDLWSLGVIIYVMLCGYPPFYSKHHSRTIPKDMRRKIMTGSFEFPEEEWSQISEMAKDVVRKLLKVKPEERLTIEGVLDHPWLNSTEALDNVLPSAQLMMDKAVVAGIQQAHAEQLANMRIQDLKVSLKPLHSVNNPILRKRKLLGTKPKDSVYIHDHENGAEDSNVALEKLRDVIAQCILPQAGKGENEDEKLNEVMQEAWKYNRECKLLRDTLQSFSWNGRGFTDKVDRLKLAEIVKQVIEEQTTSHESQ

| SMILES | inhibition [1] | IC50 [2] | IC50 [3] | IC50 [4] | IC50 [5] | inhibition [6] | IC50 [7] | IC50 [8] | IC50 [9] | IC50 [10] | IC50 [11] |
| --- | --- | --- | --- | --- | --- | --- | --- | --- | --- | --- | --- |
| CN1CCC2(CC1)NC(=O)c1c(c3ccc(Cl)c(Cl)c3n1C)C2C#N (racemic) | inactive |  |  |  |  |  |  |  |  |  |  |
| Cn1c2c(c3ccc(Cl)c(Cl)c31)C(C#N)C1(CCNCC1)NC2=O (racemic) |  | 6.49 µM | 4.68 µM | 0.24 µM | 1.7 µM | Dose-dependent effect | 4.7 µM | > 9.1 µM | 0.23 µM | 8.6 µM | > 9.1 µM |
